# Read-outs that look alike come from different tables or passages of the source. Marks after values point to notes of the source that are not given here.
# Assays:
# P2Y6R = settings: cited from earlier work; for EC50: read-out: P2Y6R agonist EC50
# [1] = molecular target: P2Y6R expressed on 1321N1 astrocytoma cells (Homo sapiens, UniProt Q15077); assay: Flow cytometry; type: cell-based; settings: for Inhibition of fluorescent binding of 16 to 1321N1-P2Y6R cells: 30 min pre-incubation, then 16 for 2 min, FCM
# Chain of P2Y6R expressed on 1321N1 astrocytoma cells (Q15077 whole entry): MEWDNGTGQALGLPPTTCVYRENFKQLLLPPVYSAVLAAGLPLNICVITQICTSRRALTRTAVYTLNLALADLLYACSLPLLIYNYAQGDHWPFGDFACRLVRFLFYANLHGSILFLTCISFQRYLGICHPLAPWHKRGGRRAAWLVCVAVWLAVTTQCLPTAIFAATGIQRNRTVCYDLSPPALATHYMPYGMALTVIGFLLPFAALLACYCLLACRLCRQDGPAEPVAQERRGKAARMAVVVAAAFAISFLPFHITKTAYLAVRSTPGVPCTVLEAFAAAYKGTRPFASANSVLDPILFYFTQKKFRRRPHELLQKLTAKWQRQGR
# Summary of the method: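 1321N1 human astrocytoma cells stably expressing human P2Y6R were pre-incubated 30 min with known P2Y6R ligands. Cells were then exposed for 2 min to an Alexa Fluor 488-conjugated nucleotide agonist, and labeling was read by flow cytometry. Fluorescence was converted to MESF. Nonspecific binding was defined with 100 μM UDP, and autofluorescence came from receptor-expressing cells without probe.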
# [2] = molecular target: P2Y6R-expressing 1321N1 astrocytoma cells (Homo sapiens, UniProt Q15077); assay: Fluorescence/confocal microscopy of P2Y6R-expressing 1321N1 astrocytoma cells; type: cell-based; settings: for Inhibition of fluorescent labeling by 16 (micrographs): 500 nM, 30 min preincubation at 37 °C, 16 500 nM, 60 min
# Chain of P2Y6R-expressing 1321N1 astrocytoma cells (Q15077 whole entry): as above
# Summary of the method: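 Stably P2Y6R-expressing 1321N1 astrocytoma cells were exposed to an Alexa Fluor 488-conjugated nucleotide agonist (500 nM, 60 min, 37 °C), with or without a known P2Y6R agonist or a diisothiocyanate antagonist. Green fluorescence was imaged on a fluorescence microscope (excitation 495 nm, emission 519 nm).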
# human (h) P2Y6R = human (h) P2Y6R (Homo sapiens, UniProt Q15077); assay: PLC activation in 1321N1 human astrocytoma cells stably expressing the hP2Y6R; type: cell-based
# Chain of human (h) P2Y6R (Q15077 whole entry): as above
# Summary of the method: (§1)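 Agonist-induced phospholipase C activation in 1321N1 human astrocytoma cells stably expressing recombinant human P2Y6, P2Y2 or P2Y4 receptor. EC50 values are given as mean ± SEM. Efficacy is expressed as percent of the maximal activation by a full agonist at 10 μM. Subtype selectivity is taken as the ratio of EC50 values.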
# hP2Y2R = hP2Y2R (Homo sapiens, UniProt P41231); assay: PLC activation in 1321N1 cells stably expressing the hP2Y2R; type: cell-based; settings: for EC50: read-out: Potency, EC50, P2Y2, 1321N1 astrocytoma cells expressing recombinant hP2Y2, mean ± SEM, NE = no effect
# Chain of hP2Y2R (P41231 whole entry): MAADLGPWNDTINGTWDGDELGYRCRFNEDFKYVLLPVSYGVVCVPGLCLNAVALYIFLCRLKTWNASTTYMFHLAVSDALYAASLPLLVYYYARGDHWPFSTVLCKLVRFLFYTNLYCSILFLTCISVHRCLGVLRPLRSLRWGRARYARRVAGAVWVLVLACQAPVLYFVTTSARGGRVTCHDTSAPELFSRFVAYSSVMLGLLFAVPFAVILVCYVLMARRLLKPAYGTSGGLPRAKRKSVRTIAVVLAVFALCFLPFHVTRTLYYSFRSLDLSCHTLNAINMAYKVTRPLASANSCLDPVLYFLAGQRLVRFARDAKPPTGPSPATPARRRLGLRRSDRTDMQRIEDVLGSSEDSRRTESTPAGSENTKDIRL
# Summary of the method: as §1
# hP2Y4R = hP2Y4R (Homo sapiens, UniProt P51582); assay: PLC activation in 1321N1 cells stably expressing the hP2Y4R; type: cell-based; settings: percent of maximal activation by full agonist at 10 μM
# Chain of hP2Y4R (P51582 whole entry): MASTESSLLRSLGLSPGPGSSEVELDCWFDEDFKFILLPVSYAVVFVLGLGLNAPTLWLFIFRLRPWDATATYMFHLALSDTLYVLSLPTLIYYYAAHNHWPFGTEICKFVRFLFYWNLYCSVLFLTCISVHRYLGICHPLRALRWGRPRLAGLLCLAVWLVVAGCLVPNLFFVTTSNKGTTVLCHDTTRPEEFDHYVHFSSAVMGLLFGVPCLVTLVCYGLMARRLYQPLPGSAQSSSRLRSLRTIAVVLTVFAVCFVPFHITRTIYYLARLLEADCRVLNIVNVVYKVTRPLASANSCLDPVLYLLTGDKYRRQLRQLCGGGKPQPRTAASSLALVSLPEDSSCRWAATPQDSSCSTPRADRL
# Summary of the method: as §1
# hP2Y1R = hP2Y1R (Homo sapiens, UniProt P47900); assay: Labeling of 1321N1 cells expressing the hP2Y1R; type: cell-based; settings: data not shown
# Chain of hP2Y1R (P47900 whole entry): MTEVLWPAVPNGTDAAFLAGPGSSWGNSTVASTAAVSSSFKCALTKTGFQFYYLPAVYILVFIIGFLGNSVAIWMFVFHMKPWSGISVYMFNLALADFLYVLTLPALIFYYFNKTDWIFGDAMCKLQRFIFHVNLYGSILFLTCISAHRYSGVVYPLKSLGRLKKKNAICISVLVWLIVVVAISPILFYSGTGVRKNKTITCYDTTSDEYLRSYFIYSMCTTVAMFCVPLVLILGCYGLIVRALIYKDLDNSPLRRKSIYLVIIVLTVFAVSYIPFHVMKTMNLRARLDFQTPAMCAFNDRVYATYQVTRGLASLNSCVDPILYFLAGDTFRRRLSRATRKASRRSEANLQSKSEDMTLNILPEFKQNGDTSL
# hP2Y14R = molecular target: T1, hP2Y14R (Homo sapiens, UniProt Q15391); type: cell-based; settings: concentrations up to 10 μM; C6 rat glioma cells
# T1 sequence (Q15391 1-338): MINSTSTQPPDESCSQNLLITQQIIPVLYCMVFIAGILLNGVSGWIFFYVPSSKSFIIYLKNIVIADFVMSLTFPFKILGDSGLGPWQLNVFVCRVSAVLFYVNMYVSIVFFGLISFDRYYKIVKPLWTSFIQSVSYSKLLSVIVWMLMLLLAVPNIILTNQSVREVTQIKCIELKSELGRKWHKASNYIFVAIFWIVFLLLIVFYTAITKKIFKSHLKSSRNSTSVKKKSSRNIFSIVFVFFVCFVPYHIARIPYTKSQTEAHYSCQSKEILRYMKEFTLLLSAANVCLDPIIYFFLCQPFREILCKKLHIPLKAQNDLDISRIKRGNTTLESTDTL
# [3] = tested on: control 1321N1 astrocytoma cells; assay: FCM labeling of control 1321N1 astrocytoma cells; type: cell-based, human; settings: 60 min incubation
# Summary of the method: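 Whole-cell flow cytometry labelling with the Alexa Fluor 488-tagged test compound, 400 nM. Autofluorescence came from cells without the probe. Nonspecific binding was taken in the presence of 100 μM UDP, and specific binding is total minus nonspecific. Fluorescence was converted to molecules of equivalent soluble fluorochrome (MESF). Histograms are from one of three independent experiments.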
# [4] = tested on: 1321N1 astrocytoma cells not expressing a P2YR; assay: Fluorescence microscopy of 1321N1 astrocytoma cells not expressing a P2YR; type: cell-based, human; settings: incubated with 16
# Summary of the method: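 Confocal microscopy of 1321N1 astrocytoma cells incubated with the fluorescent test compound at 2 μM (figure panels give 1 μM) for 60 min at 37 °C. Cell-associated fluorescence was compared with receptor-expressing cells and with cells without the probe.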
compound,measurement,setting,value
"O=c1ccn([C@@H]2O[C@H](COP(=O)(O)OP(=O)(O)O)[C@@H](O)[C@H]2O)c(=O)[nH]1 [Compound 1, Uridine 5′-diphosphate]",EC50,P2Y6R; endogenous agonist,300 nM
same,Inhibition of fluorescent binding of 16 to 1321N1-P2Y6R cells,[1]; 10 μM,significant reduction of labeling
"O=C(Cn1c(=O)ccn([C@@H]2O[C@H](COP(=O)(O)OP(=O)(O)O)[C@@H](O)[C@H]2O)c1=O)c1ccccc1 [Compound 2, 3-phenacyl-UDP]",EC50,P2Y6R,70 nM
"O=c1[nH]/c(=N\OCc2ccccc2)ccn1[C@@H]1O[C@H](COP(=O)(O)OP(=O)(O)O)[C@@H](O)[C@H]1O [Compound 6, N^4-benzyloxy-CDP]",P2Y6R selectivity vs. P2Y2R,P2Y6R,82 fold
same,P2Y6R selectivity vs. P2Y4R,P2Y6R,44 fold
"CO/N=c1/ccn([C@@H]2O[C@H](COP(=O)(O)OP(=O)(O)OP(=O)(O)OC[C@H]3O[C@@H](n4ccc(=O)[nH]c4=O)[C@H](O)[C@@H]3O)[C@@H](O)[C@H]2O)c(=O)[nH]1 [Compound 8, P^1-(Uridine 5′-)-P^4-(N^4-methoxycytidine 5′-) triphosphate]",Inhibition of fluorescent labeling by 16 (micrographs),[2],inhibit fluorescent labeling
same,Inhibition of fluorescent binding of 16 to 1321N1-P2Y6R cells,[1]; 0.5 μM,significant reduction of labeling
O=c1[nH]/c(=N\OCc2cccc(Br)c2)ccn1[C@@H]1O[C@H](COP(=O)(O)OP(=O)(O)O)[C@@H](O)[C@H]1O [Compound 10],Selectivity toward the P2Y6R in comparison to the P2Y4R,human (h) P2Y6R; ratio of EC50 values,> 260 fold
O=c1[nH]/c(=N\OCc2ccc(I)cc2)ccn1[C@@H]1O[C@H](COP(=O)(O)OP(=O)(O)O)[C@@H](O)[C@H]1O [Compound 13],EC50,hP2Y2R,> 10 µM
same,"% activation, P2Y4",hP2Y4R,<50% ^c
CO/N=c1/ccn([C@@H]2O[C@H](COP(=O)(O)OP(=O)(O)OP(=O)(O)Oc3ccc4ccccc4c3)[C@@H](O)[C@H]2O)c(=O)[nH]1 [Compound 20],"% activation, P2Y4",hP2Y4R,<50% ^c
C#CCCOP(=O)(O)OP(=O)(O)OP(=O)(O)OC[C@H]1O[C@@H](n2cc/c(=N/OCc3ccccc3)[nH]c2=O)[C@H](O)[C@@H]1O [Compound 22],"% activation, P2Y2",hP2Y2R; percent of maximal activation by full agonist at 10 μM,<50% ^c
same,"% activation, P2Y4",hP2Y4R,<50% ^c
C#CCCCOP(=O)(O)OP(=O)(O)OP(=O)(O)OC[C@H]1O[C@@H](n2cc/c(=N/OCc3ccccc3)[nH]c2=O)[C@H](O)[C@@H]1O [Compound 23],EC50,hP2Y2R,> 10 µM
same,"Potency, EC50, P2Y6","human (h) P2Y6R; 1321N1 astrocytoma cells expressing recombinant hP2Y6, mean ± SEM",nearly inactive
same,"% activation, P2Y4",hP2Y4R,<50% ^c
S=C=Nc1cccc(NC(=S)NCCCCNC(=S)Nc2cccc(N=C=S)c2)c1 [MRS2578],Inhibition of fluorescent labeling by 16 (micrographs),[2],inhibit fluorescent labeling
same,Inhibition of fluorescent binding of 16 to 1321N1-P2Y6R cells,[1]; 1 μM,significant reduction of labeling
(N^4-(3-(AlexaFluor-NH-(CH2)6-triazole-(CH2)2-C≡C)-benzyloxy))-CDP [Compound 16],EC50,hP2Y2R,2.5 ± 0.66 µM
same,Specific labeling of 1321N1 cells expressing the hP2Y1R,hP2Y1R,no specific labeling
same,Selectivity toward the P2Y6R in comparison to the P2Y2R,human (h) P2Y6R; ratio of EC50 values,280 fold
same,Selectivity toward the P2Y6R in comparison to the P2Y4R,human (h) P2Y6R; ratio of EC50 values,> 1100 fold
same,EC50,"human (h) P2Y6R; read-out: Potency, EC50, P2Y6, 1321N1 astrocytoma cells expressing recombinant hP2Y6, mean ± SEM",9 ± 1.9 nM
same,P2Y6R potency gain over immediate precursor 15,human (h) P2Y6R; vs 15 lacking the fluorophore,11 fold
same,"Cell-associated fluorescence, localization","[2]; 2 μM, 60 min incubation at 37 °C, confocal microscopy",receptor-dependent and mainly intracellular
same,Activation of the hP2Y14R,hP2Y14R,did not activate
same,Specific labeling of control 1321N1 cells,[3],no specific labeling
same,"% activation, P2Y4",hP2Y4R,<50% ^c
same,Fluorescence of cells not expressing a P2YR,[4],no increase in fluorescence
N^4-(3-(Cy5-NH-(CH2)6-triazole-(CH2)2-C≡C)-benzyloxy)-CDP [Compound 17],Blockade of cell labeling by 100 μM UDP,[1]; 100 nM to 1 μM,could not be blocked
same,Dependence of 1321N1 cell labeling on P2Y6R expression,[1]; 100 nM to 1 μM,independent of the expression of the P2Y6R

# Source: paper PMC4493932 (MedChemComm, 2013)
